Experimental data as given in ChEMBL document CHEMBL1125080, “Potential antipsychotic agents 5. Synthesis and antidopaminergic properties of substituted 5,6-dimethoxysalicylamides and related compounds” (J Med Chem, 1990).
One block for each compound: values may come before it.

Key:
D(2) dopamine receptor [1] = target: T1, D(2) dopamine receptor (Rattus norvegicus, UniProt P61169); assay: In vitro ability to inhibit the binding of [3H]spiperone to dopamine receptor D2 in rat striatal membranes.; assay type: cell membranes, Membrane
T1 sequence (P61169 whole entry): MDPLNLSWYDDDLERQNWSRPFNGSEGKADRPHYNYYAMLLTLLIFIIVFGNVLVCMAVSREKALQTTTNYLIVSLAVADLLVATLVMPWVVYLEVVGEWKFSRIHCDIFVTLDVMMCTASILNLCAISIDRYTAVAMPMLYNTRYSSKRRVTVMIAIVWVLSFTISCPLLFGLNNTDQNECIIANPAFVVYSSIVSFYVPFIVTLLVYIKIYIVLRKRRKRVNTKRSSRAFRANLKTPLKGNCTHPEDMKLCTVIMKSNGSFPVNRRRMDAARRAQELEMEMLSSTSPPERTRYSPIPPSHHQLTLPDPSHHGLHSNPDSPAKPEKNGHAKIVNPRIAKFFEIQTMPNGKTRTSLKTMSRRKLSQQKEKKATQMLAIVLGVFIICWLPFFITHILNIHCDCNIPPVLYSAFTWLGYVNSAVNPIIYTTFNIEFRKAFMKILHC

Rattus norvegicus [2] = assay: Dose which blocks the hypothermic effect of apomorphine by 50% against Sprague-Dawley rats when administered intraperitoneally; assay type: functional; details: ip
Procedure, shortened: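 Sprague-Dawley rats (n = 6 per group) were pretreated ip with saline or compound 60 min before apomorphine HCl (1 mg/kg sc). Core temperature was taken by rectal probe before dosing, before apomorphine and 15 min after it. Mean changes were expressed as percent of control.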

Rattus norvegicus [3] = assay: Evaluated in vitro for antipsychotic activity (hyperactivity) for the block of apomorphine induced response after ip administration 60 min prior to apomorphine (1 mg/kg sc); assay type: functional
Procedure, shortened: (§1)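 Male Sprague-Dawley rats (270–325 g) received compound ip, in saline or in acetic acid plus distilled water, 60 min before apomorphine HCl (1 mg/kg sc, neck). Hyperactivity and stereotypies were scored 5, 20, 40 and 60 min after apomorphine.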

Rattus norvegicus [4] = assay: Catalepsy interval defined as the time required for both fore limbs to be removed from the bar when administered intraperitoneally; assay type: functional; details: ip
Procedure, shortened: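 Rats given test compound ip, then tested on a horizontal bar (1.5 cm diameter, 7 cm above cage floor) at 20, 40, 60, 90, 120 and 240 min after injection. A saline control group was tested the same way. An animal counted as cataleptic if it held ≥ 15 s. The proportion cataleptic at each dose gave dose-response curves, and ED50 came from probit analysis.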

Rattus norvegicus [5] = assay: Evaluated in vitro for antipsychotic activity (stereotypies) for the block of apomorphine induced response after ip administration 60 min prior to apomorphine (1 mg/kg sc); assay type: functional; procedure, shortened: as §1
D(2) dopamine receptor [6] = target: T1, D(2) dopamine receptor; assay: Inhibition of [3H]raclopride binding to rat striatal membrane Dopamine receptor D2

SMILES: CCN1CCC[C@H]1CNC(=O)c1c(OC)c(Br)cc(OC)c1OC
- IC50 (D(2) dopamine receptor [1]): 1750 nM

SMILES: CCc1cc(OC)c(OC)c(C(=O)NC[C@@H]2CCCN2CC)c1OC
- IC50 (D(2) dopamine receptor [1]): 820 nM

SMILES: O=C(CCCN1CCC(O)(c2ccc(Cl)cc2)CC1)c1ccc(F)cc1 [HALOPERIDOL]
- ED50 (Rattus norvegicus [2]): 0.35 µmol/kg
- ED50 (Rattus norvegicus [3]): 0.37 µmol/kg
- ED50 (Rattus norvegicus [4]): 0.9 µmol/kg
- ED50 (Rattus norvegicus [5]): 0.27 µmol/kg

SMILES: CCN1CCC[C@H]1CNC(=O)c1c(O)c(OC)cc(Br)c1OC
- Ki (D(2) dopamine receptor [6]): 8.38 nM
- ED50 (Rattus norvegicus [3]): 1.3 µmol/kg
- IC50 (D(2) dopamine receptor [1]): 67 nM
- ED50 (Rattus norvegicus [5]): 12 µmol/kg

SMILES: CCN1CCC[C@H]1CNC(=O)c1c(OC)c(Cl)cc(OC)c1OC
- IC50 (D(2) dopamine receptor [1]): 420 nM

SMILES: CCCc1cc(OC)c(OC)c(C(=O)NC[C@@H]2CCCN2CC)c1O.O=C(O)/C(O)=C(\O)C(=O)O
- Ki (D(2) dopamine receptor [6]): 0.023 nM

SMILES: CCc1cc(Cl)c(OC)c(C(=O)NC[C@@H]2CCCN2CC)c1O [ETICLOPRIDE]
- ED50 (Rattus norvegicus [2]): 0.09 µmol/kg
- ED50 (Rattus norvegicus [3]): 0.015 µmol/kg
- ED50 (Rattus norvegicus [4]): 0.74 µmol/kg
- ED50 (Rattus norvegicus [5]): 0.19 µmol/kg

SMILES: CCN1CCC[C@H]1CNC(=O)c1c(O)c(Br)cc(OC)c1OC
- ED50 (Rattus norvegicus [2]): 0.005 µmol/kg
- Ki (D(2) dopamine receptor [6]): 0.064 nM
- ED50 (Rattus norvegicus [4]): 0.14 µmol/kg

SMILES: CCN1CCC[C@H]1CNC(=O)c1c(O)c(Cl)cc(Cl)c1OC [RACLOPRIDE]
- ED50 (Rattus norvegicus [2]): 0.2 µmol/kg
- ED50 (Rattus norvegicus [4]): 11 µmol/kg

SMILES: CCN1CCC[C@H]1CNC(=O)c1c(O)c(OC)cc(Cl)c1OC
- IC50 (D(2) dopamine receptor [1]): 71 nM

SMILES: CCN1CCC[C@H]1CNC(=O)c1c(O)ccc(OC)c1OC
- Ki (D(2) dopamine receptor [6]): 0.75 nM

SMILES: CCN1CCC[C@@H]1CNC(=O)c1c(O)c(Br)cc(OC)c1OC
- Ki (D(2) dopamine receptor [6]): 6.54 nM
- ED50 (Rattus norvegicus [3]): 12.6 µmol/kg
- IC50 (D(2) dopamine receptor [1]): 79 nM
- ED50 (Rattus norvegicus [5]): 5.3 µmol/kg

SMILES: CCCc1cc(OC)c(OC)c(C(=O)NC[C@@H]2CCCN2CC)c1OC
- IC50 (D(2) dopamine receptor [1]): 2960 nM

SMILES: CCN1CCC[C@H]1CNC(=O)c1c(OC)ccc(OC)c1O
- IC50 (D(2) dopamine receptor [1]): 205 nM

SMILES: CCN1CCC[C@H]1CNC(=O)c1cc(S(N)(=O)=O)ccc1OC [LEVOSULPIRIDE]
- ED50 (Rattus norvegicus [2]): 8 µmol/kg
- ED50 (Rattus norvegicus [3]): 55 µmol/kg
- ED50 (Rattus norvegicus [4]): 280 µmol/kg
- ED50 (Rattus norvegicus [5]): 290 µmol/kg

SMILES: CCN1CCC[C@@H]1CNC(=O)c1c(O)c(OC)cc(Br)c1OC
- IC50 (D(2) dopamine receptor [1]): 6170 nM

Other lines, results leading:

- IC50 (D(2) dopamine receptor [1]): 1.9 nM
SMILES: CCN1CCC[C@H]1CNC(=O)c1c(O)c(Br)cc(O)c1OC

- IC50 (D(2) dopamine receptor [1]): 56 nM
SMILES: CCN1CCC[C@H]1CNC(=O)c1c(O)ccc(O)c1OC

- IC50 (D(2) dopamine receptor [1]): 21 nM
SMILES: CCN1CCC[C@H]1CNC(=O)c1c(N)c(Br)cc(OC)c1OC

- IC50 (D(2) dopamine receptor [1]): 44 nM
SMILES: C=CCN1CCC[C@H]1CNC(=O)c1c(O)c(OC)cc(Br)c1OC

- IC50 (D(2) dopamine receptor [1]): 33 nM
SMILES: CCN1CCC[C@H]1CNC(=O)c1c(O)c(Br)cc(N)c1OC

- Ki (D(2) dopamine receptor [6]): 0.033 nM
- IC50 (D(2) dopamine receptor [1]): 0.77 nM
SMILES: CCc1cc(OC)c(OC)c(C(=O)NC[C@@H]2CCCN2CC)c1O

- Ki (D(2) dopamine receptor [6]): 0.087 nM
- IC50 (D(2) dopamine receptor [1]): 1.7 nM
SMILES: CCN1CCC[C@H]1CNC(=O)c1c(O)c(Cl)cc(OC)c1OC

- IC50 (D(2) dopamine receptor [1]): 19 nM
SMILES: CCc1cc(OC)c(O)c(C(=O)NC[C@@H]2CCCN2CC)c1OC
